Experimental data reported in ChEMBL document CHEMBL2384961, “Geranylated flavonoids displaying SARS-CoV papain-like protease inhibition from the fruits of Paulownia tomentosa” (Bioorg Med Chem, 2013).

Legend:
[1] = Mixed-type of inhibition of SARS coronavirus papain-like protease (1541 to 1855 amino acids) expressed in Escherichia coli BL21 (DE3) using Z-RLRGG-AMC as substrate by Dixon plot analysis; set-up: species or system Severe acute respiratory syndrome-related coronavirus
[2] = test system: Severe acute respiratory syndrome-related coronavirus; assay: (§1) Inhibition of SARS coronavirus papain-like protease (1541 to 1855 amino acids) expressed in Escherichia coli BL21 (DE3) using Z-RLRGG-AMC as substrate by fluorogenic assay
Outline: (§2)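 Protease domain construct His-tagged, purified by nickel affinity, ion-exchange and gel filtration, tag removed by TEV. […] AMC release followed continuously at ex 360/em 460 nm. IC50 is the concentration giving 50% activity loss; three repeat experiments, standard deviation.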

[3] = as §1; set-up: species or system Severe acute respiratory syndrome-related coronavirus; outline: as §2

## COc1cc([C@@H]2CC(=O)c3c(cc(O)c(C/C=C(\C)CCC=C(C)C)c3O)O2)cc(OC)c1O
[1]
  Ki: 8.4 µM
[2]
  inhibition: Dose-dependent effect
[3]
  IC50: 13.9 µM

## CC(C)(O)CCCC1(C)CCc2c(cc3c(c2O)C(=O)C[C@@H](c2ccc(O)c(O)c2)O3)O1 (some centres undefined)
[1]
  Ki: 4.8 µM
[2]
  inhibition: Dose-dependent effect
[3]
  IC50: 6.2 µM

## COc1cc([C@H]2Oc3cc4c(c(O)c3C(=O)[C@@H]2O)CCC(C)(CCCC(C)(C)O)O4)ccc1O (some centres undefined)
[1]
  Ki: 3.7 µM
[2]
  inhibition: Dose-dependent effect
[3]
  IC50: 5 µM

## COc1cc([C@@H]2CC(=O)c3c(cc4c(c3O)CCC(C)(CCCC(C)(C)O)O4)O2)cc(O)c1OC (some centres undefined)
[1]
  Ki: 5 µM
[2]
  inhibition: Dose-dependent effect
[3]
  IC50: 11.6 µM

## COc1ccc([C@@H]2CC(=O)c3c(cc(O)c(C/C=C(\C)CCC=C(C)C)c3O)O2)cc1O
[1]
  Ki: 6.9 µM
[2]
  inhibition: Dose-dependent effect
[3]
  IC50: 12.7 µM

## COc1cc([C@@H]2CC(=O)c3c(cc4c(c3O)CCC(C)(CCCC(C)(C)O)O4)O2)cc(OC)c1O (some centres undefined)
[1]
  Ki: 13 µM
[2]
  inhibition: Dose-dependent effect
[3]
  IC50: 12.5 µM

## COc1ccc([C@H]2Oc3cc(O)c(C/C=C(\C)CCC=C(C)C)c(O)c3C(=O)[C@@H]2O)cc1O
[1]
  Ki: 6.3 µM
[2]
  inhibition: Dose-dependent effect
[3]
  IC50: 9.2 µM

## CC(C)=CCC/C(C)=C/Cc1c(O)cc2c(c1O)C(=O)C[C@@H](c1ccc(O)c(O)c1)O2 [NYMPHAEOL A]
[1]
  Ki: 5.1 µM
[2]
  inhibition: Dose-dependent effect
[3]
  IC50: 10.4 µM

## CC(C)=CCC/C(C)=C/Cc1c(O)cc2c(c1O)C(=O)C[C@@H](c1ccc(O)cc1)O2 [BONANNIONE A]
[1]
  Ki: 7.8 µM
[2]
  inhibition: Dose-dependent effect
[3]
  IC50: 14.4 µM

## COc1cc([C@H]2Oc3cc(O)c(C/C=C(\C)CCC=C(C)C)c(O)c3C(=O)[C@@H]2O)ccc1O
[1]
  Ki: 6.6 µM
[2]
  inhibition: Dose-dependent effect
[3]
  IC50: 9.5 µM

## COc1cc([C@@H]2CC(=O)c3c(cc(O)c(C/C=C(\C)CCC=C(C)C)c3O)O2)ccc1O
[1]
  Ki: 7.1 µM
[2]
  inhibition: Dose-dependent effect
[3]
  IC50: 13.2 µM

## COc1ccc([C@@H]2CC(=O)c3c(cc4c(c3O)CCC(C)(CCCC(C)(C)O)O4)O2)cc1O (some centres undefined)
[2]
  inhibition: Dose-dependent effect
